Experiment [1] deals with Radical scavenging activity. Description: Antioxidant activity assessed as DPPH free radical scavenging activity by UV-Vis spectrophotometry. In kind it is functional. In short, it runs like this: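 DPPH methanolic solution (1.5 mL) mixed with 0.750 mL compound solution at 1, 0.5, 0.25, 0.125 and 0.0625 mg/mL; absorbance decrease read at 517 nm and % remaining DPPH radical calculated. IC50 (concentration halving initial DPPH) derived by regression across concentrations, expressed as nmol/mL.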
In general terms: The DPPH test is a chemical assay of radical scavenging.

A short description of experiment [2]: Antioxidant activity assessed as trolox equivalents ratio of AAPH radical scavenging activity after 30 mins by ORAC-fluorescein assay. The class given is functional. In short, it runs like this:
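Compounds dissolved in PBS immediately before use, pH 7.4; fluorescein quenching initiated by AAPH, fluorescence (excitation 485 nm) read at 37 °C every 5 min up to 30 min. Net area under fluorescein decay curve (blank minus sample) converted to Trolox equivalents via 10–50 µM Trolox calibration; three replicates.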

IC50 and Ratio data for 25 compounds are collected here from ChEMBL document CHEMBL1949533, “Novel molecular combination deriving from natural aminoacids and polyphenols: Design, synthesis and free-radical scavenging activities” (Eur J Med Chem, 2012).

Where only a bound is given, the exact number is not on record here.

For the compound `COC(=O)[C@H](CS)NC(=O)c1cc(OC)c(O)c(OC)c1`, the IC50 in experiment [1] is 143 µM.

Take `COC(=O)[C@H](CS)NC(=O)Cc1ccc(O)c(OC)c1`: the IC50 in experiment [1] is 82 µM. Moreover, in experiment [2], the Ratio is 2.4.

Take `COC(=O)[C@@H](N)Cc1ccc(O)cc1.Cl`: the IC50 in experiment [1] is above 1280 µM. Further, in experiment [2], the Ratio came out at 3.9.

Consider `O=C(O)/C=C/c1ccc(O)c(O)c1` [CAFFEIC ACID], for which the IC50 in experiment [1] worked out at 41 µM. In experiment [2], the Ratio was 2.7.

Consider `COC(=O)[C@H](CS)NC(=O)/C=C/c1ccc(O)cc1`, for which the IC50 in experiment [1] was 148 µM.

As to `O=C(O)Cc1ccc(O)c(O)c1` [3,4-DIHYDROXYPHENYLACETIC ACID], the IC50 in experiment [1] is 26 µM. In addition, the Ratio in experiment [2] came to 4.2.

On to `O=C(/C=C/c1ccc(O)c(O)c1)N[C@@H](CS)C(=O)NCCc1ccc(O)c(O)c1`, for which, in experiment [1], the IC50 was 26 µM. Moreover, the Ratio in experiment [2] turned out to be 0.855.

For `COC(=O)[C@H](CS)NC(=O)/C=C/c1cccc(O)c1`, the IC50 in experiment [1] amounted to 185 µM.

Take `COC(=O)[C@H](CS)NC(=O)Cc1ccc(O)c(O)c1`: the IC50 in experiment [1] worked out at 29 µM. In experiment [2], the Ratio amounted to 3.

For `COC(=O)[C@@H](N)CS.Cl`, in experiment [1], the IC50 came out at 123 µM. For the same compound, the Ratio in experiment [2] worked out at 0.3.

With `COC(=O)[C@H](CS)NC(=O)/C=C/c1ccccc1O`, the IC50 in experiment [1] was 150 µM.

On to `COC(=O)[C@H](Cc1ccc(O)cc1)NC(=O)/C=C/c1ccc(O)c(O)c1`, for which, in experiment [1], the IC50 stood at 30 µM. Moreover, in experiment [2], the Ratio is 3.4.

For the compound `COC(=O)[C@H](CCSC)NC(=O)/C=C/c1ccc(O)c(O)c1`, the IC50 in experiment [1] is 25 µM. Further, the Ratio in experiment [2] worked out at 2.3.

Turning to `COC(=O)[C@H](CS)NC(=O)/C=C/c1ccc(O)c(OC)c1`, the IC50 in experiment [1] turned out to be 84 µM. In experiment [2], the Ratio was 1.4.

Consider `COC(=O)[C@H](CS)NC(=O)/C=C/c1cc(OC)c(O)c(OC)c1`, for which the IC50 in experiment [1] came to 76 µM. Besides, the Ratio in experiment [2] is 1.3.

For the compound `O=C(/C=C/c1ccc(O)c(O)c1)N[C@@H](Cc1ccc(O)cc1)C(=O)NCCc1ccc(O)c(O)c1`, the IC50 in experiment [1] was 32 µM. The Ratio in experiment [2] is 2.79.

With `COC(=O)[C@H](CS)NC(=O)/C=C/c1ccc(O)c(O)c1`, in experiment [1], the IC50 was found to be 22 µM. The Ratio in experiment [2] stood at 1.4.

Consider `O=C(Cc1ccc(O)c(O)c1)N[C@@H](Cc1ccc(O)cc1)C(=O)NCCc1ccc(O)c(O)c1`, for which, in experiment [1], the IC50 is 32 µM. In addition, the Ratio in experiment [2] is 3.82.

For `Cc1c(C)c2c(c(C)c1O)CCC(C)(C(=O)O)O2` (racemic) [TROLOX], the IC50 in experiment [1] stood at 55 µM.

With `CSCC[C@H](NC(=O)/C=C/c1ccc(O)c(O)c1)C(=O)NCCc1ccc(O)c(O)c1`, the IC50 in experiment [1] worked out at 23 µM. Further, the Ratio in experiment [2] amounted to 3.38.

Take `O=C(Cc1ccc(O)c(O)c1)N[C@@H](CS)C(=O)NCCc1ccc(O)c(O)c1`: the IC50 in experiment [1] amounted to 20 µM. Besides, in experiment [2], the Ratio turned out to be 1.77.

Consider `COC(=O)[C@@H](N)CCSC.Cl` [METHIONINE METHYL ESTER HYDROCHLORIDE], for which the IC50 in experiment [1] is above 1250 µM. In addition, in experiment [2], the Ratio stood at 0.8.

Turning to `COC(=O)[C@H](CCSC)NC(=O)Cc1ccc(O)c(O)c1`, the IC50 in experiment [1] came out at 48 µM. The Ratio in experiment [2] was determined as 3.6.

In the case of `CSCC[C@H](NC(=O)Cc1ccc(O)c(O)c1)C(=O)NCCc1ccc(O)c(O)c1`, the IC50 in experiment [1] stood at 68 µM. In experiment [2], the Ratio turned out to be 1.24.

For `COC(=O)[C@H](Cc1ccc(O)cc1)NC(=O)Cc1ccc(O)c(O)c1`, the IC50 in experiment [1] is 44 µM. Also, the Ratio in experiment [2] was 4.8.

The IC50 is the concentration that gives 50% inhibition.
